Target: T1, NH(3)-dependent NAD(+) synthetase (Bacillus subtilis (strain 168), UniProt P08164)
T1 sequence (P08164 whole entry): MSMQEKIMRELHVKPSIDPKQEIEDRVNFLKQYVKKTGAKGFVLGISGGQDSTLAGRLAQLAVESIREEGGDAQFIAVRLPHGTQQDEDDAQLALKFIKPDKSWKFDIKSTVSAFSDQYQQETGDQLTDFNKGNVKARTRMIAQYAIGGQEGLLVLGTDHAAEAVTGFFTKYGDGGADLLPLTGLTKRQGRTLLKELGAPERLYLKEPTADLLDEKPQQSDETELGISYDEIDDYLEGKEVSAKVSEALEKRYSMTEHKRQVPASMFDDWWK
Assay: Inhibitory activity against Bacillus subtilis NAD synthetase
Procedure, shortened: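 Purified recombinant B. subtilis NAD synthetase, 2.0 µg/mL. Coupled assay: the NAD formed is converted to NADH by yeast alcohol dehydrogenase (40 µg/mL) with 1% EtOH. Buffer is 58.5 mM HEPES pH 8.5 with NH4Cl, KCl, MgCl2, 0.1 mM NaAD, 0.2 mM ATP, 0.3% BOG and 2.5% DMSO. ATP starts the reaction, which runs 10 min and is stopped with guanidine·HCl. Read A340 and fluorescence 460 nm minus pre-ATP background. IC50 from % inhibition at six concentrations.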

With `CN[C@@H]1[C@@H](O)[C@@H](O[C@@H]2[C@@H](O)[C@H](O[C@H]3O[C@H]([C@@H](C)NC)CC[C@H]3N)[C@@H](N)C[C@H]2N)OC[C@]1(C)O` [GENTAMICIN] the IC50 was > 1000 nM.
